In ChEMBL document CHEMBL1817562, “Docking and SAR studies of D- and L-isofagomine isomers as human β-glucocerebrosidase inhibitors” (Bioorg Med Chem, 2011) one finds IC50, inhibition and Ki data, which are given here for four compounds.

Test [1] is described as follows: Inhibition of rat intestinal maltase assessed as production of D-glucose using maltose as substrate after 10 to 30 mins by spectrophotometry. The method in brief: (§1)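 Enzymes were rice α-glucosidase at pH 5.0 and rat small-intestine brush border membranes (Kessler method) at pH 5.8. Each reaction contained 25 mM maltose and enzyme and was incubated 10–30 min at 37 °C. Reactions were stopped by heating at 100 °C for 3 min, then centrifuged. Released D-glucose was measured with a glucose test reagent by absorbance at 505 nm.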

A further test relates to Penicillium decumbens. Kind of test: Inhibition of Penicillium decumbens alpha-L-rhamnosidase assessed as production of p-nitrophenol at 1000 uM by spectrophotometry. Summed up: (§2)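 p-Nitrophenyl glycoside matched to each enzyme, 2 mM, with enzyme at that enzyme's optimum pH: Penicillium decumbens α-L-rhamnosidase pH 4.0, bovine liver β-galactosidase pH 6.8, coffee bean α-galactosidase pH 6.5, jack bean α-mannosidase pH 4.5, snail β-mannosidase pH 4.5. Stopped with 400 mM Na2CO3; released p-nitrophenol read at 400 nm.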

The subject of a further test is Coffea. Kind of test: Inhibition of coffee beans alpha-galactosidase assessed as production of p-nitrophenol at 1000 uM by spectrophotometry. Summed up: as §2
The target in a further test is T1, Beta-galactosidase (Bos taurus, UniProt Q58D55).
T1 sequence (Q58D55 whole entry): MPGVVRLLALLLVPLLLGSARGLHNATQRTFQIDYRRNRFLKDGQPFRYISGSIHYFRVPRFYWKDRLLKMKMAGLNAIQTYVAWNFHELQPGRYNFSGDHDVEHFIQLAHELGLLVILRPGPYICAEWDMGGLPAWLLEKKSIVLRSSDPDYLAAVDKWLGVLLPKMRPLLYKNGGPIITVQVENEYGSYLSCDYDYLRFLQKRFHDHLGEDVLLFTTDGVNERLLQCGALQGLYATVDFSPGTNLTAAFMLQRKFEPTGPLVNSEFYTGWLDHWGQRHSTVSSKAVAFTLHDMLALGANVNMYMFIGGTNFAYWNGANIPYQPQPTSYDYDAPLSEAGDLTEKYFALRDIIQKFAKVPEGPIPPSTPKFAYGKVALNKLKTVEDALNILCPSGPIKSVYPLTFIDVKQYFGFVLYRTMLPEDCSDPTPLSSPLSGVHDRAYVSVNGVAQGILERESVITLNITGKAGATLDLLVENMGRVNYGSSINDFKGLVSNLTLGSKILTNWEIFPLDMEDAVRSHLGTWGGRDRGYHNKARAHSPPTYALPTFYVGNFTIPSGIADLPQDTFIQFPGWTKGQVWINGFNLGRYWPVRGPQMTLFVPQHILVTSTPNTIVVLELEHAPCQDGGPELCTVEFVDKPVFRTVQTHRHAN
Briefly: Inhibition of bovine liver beta-galactosidase assessed as production of p-nitrophenol by spectrophotometry.

Another test relates to Oryza sativa. Conditions: 1000 uM.
Test [2] deals with T2, Sucrase-isomaltase, intestinal (Rattus norvegicus, UniProt P23739). Briefly: Inhibition of rat intestinal sucrase assessed as release of D-glucose at by spectrophotometry.
T2 sequence (P23739 1-1013 limits assumed): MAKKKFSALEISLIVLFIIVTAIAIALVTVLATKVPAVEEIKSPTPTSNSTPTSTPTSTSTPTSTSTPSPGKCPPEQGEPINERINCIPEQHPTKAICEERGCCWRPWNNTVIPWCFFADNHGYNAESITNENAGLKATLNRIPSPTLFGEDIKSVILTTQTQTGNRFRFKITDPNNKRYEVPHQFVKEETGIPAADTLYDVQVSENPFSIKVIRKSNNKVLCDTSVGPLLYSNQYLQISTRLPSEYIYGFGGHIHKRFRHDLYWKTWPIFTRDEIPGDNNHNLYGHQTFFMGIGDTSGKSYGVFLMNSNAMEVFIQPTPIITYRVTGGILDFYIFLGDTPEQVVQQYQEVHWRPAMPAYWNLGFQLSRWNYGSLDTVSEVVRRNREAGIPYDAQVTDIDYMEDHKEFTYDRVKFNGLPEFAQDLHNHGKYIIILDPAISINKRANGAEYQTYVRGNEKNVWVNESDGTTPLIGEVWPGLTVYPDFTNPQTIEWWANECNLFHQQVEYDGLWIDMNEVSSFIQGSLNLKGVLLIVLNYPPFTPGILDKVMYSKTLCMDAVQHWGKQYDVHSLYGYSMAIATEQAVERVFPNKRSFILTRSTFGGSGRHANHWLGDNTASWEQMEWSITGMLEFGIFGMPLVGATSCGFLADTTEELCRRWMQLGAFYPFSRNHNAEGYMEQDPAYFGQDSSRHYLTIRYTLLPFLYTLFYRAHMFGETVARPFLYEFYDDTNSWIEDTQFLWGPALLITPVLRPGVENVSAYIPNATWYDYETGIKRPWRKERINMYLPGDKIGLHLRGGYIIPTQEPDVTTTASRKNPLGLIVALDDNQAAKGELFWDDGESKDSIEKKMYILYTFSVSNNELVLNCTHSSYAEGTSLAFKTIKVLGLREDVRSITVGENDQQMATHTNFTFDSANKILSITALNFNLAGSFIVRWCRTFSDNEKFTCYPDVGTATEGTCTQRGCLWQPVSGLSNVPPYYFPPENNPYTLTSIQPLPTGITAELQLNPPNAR
T2 sequence (P23739 1014-1841 limits assumed): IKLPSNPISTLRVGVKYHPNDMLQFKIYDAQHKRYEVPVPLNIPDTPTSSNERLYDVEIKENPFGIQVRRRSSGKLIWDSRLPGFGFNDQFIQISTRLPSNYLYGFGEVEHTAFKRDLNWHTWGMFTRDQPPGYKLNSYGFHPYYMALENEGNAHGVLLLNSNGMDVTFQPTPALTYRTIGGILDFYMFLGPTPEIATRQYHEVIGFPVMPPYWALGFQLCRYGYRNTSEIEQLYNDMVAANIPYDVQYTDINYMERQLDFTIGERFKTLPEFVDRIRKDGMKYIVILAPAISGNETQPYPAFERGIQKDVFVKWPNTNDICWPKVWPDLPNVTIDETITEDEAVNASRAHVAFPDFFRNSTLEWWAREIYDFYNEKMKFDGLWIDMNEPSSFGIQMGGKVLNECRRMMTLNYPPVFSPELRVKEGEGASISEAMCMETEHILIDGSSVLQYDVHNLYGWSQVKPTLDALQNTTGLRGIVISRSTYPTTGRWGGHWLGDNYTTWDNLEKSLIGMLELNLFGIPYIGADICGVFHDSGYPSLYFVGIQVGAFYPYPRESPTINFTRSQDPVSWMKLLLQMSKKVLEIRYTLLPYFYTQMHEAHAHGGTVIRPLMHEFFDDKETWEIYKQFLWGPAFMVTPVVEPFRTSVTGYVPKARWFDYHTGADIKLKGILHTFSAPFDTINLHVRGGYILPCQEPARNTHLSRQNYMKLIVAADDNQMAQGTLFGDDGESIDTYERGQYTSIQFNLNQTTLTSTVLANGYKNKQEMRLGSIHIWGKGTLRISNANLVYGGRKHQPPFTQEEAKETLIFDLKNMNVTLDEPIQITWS
In test [3] the target is Lactase/phlorizin hydrolase (Rattus norvegicus, UniProt Q02401). Briefly: Inhibition of rat intestinal lactase assessed as production of p-nitrophenol by spectrophotometry.
Lactase/phlorizin hydrolase, sequence (Q02401 868-1928 limits assumed): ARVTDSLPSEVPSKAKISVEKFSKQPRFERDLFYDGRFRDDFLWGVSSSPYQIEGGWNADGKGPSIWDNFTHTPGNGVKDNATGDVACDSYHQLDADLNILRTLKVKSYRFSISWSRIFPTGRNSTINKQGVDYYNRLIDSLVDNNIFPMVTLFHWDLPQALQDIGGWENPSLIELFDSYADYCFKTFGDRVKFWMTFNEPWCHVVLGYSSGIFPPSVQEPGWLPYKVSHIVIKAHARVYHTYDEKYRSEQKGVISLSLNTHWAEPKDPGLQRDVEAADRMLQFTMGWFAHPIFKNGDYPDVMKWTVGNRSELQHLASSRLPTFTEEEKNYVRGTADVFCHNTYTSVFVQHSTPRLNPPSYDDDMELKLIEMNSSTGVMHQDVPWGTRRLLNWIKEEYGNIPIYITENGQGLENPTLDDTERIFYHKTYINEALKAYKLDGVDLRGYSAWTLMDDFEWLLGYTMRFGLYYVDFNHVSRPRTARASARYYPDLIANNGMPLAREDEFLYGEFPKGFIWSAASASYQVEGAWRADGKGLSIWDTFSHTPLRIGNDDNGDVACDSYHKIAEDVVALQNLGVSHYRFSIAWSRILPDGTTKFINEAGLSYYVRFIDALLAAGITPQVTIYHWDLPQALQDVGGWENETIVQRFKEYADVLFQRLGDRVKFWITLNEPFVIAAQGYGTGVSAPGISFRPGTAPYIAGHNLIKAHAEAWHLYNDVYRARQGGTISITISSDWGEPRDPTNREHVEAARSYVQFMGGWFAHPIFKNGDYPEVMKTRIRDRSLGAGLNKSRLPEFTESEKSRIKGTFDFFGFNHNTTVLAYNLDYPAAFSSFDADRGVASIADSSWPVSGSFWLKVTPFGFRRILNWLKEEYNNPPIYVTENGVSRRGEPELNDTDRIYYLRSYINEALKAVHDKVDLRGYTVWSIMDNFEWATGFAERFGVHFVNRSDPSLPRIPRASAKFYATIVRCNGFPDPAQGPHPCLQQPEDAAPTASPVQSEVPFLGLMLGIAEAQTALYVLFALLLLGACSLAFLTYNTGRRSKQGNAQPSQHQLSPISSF
Test [4] is described as follows: Inhibition of almond beta-glucosidase assessed as production of p-nitrophenol using p-nitrophenyl glycoside as substrate by spectrophotometry.
Test [5] addresses T3, Tissue alpha-L-fucosidase (Bos taurus) (UniProt Q2KIM0).
T3 sequence (whole entry): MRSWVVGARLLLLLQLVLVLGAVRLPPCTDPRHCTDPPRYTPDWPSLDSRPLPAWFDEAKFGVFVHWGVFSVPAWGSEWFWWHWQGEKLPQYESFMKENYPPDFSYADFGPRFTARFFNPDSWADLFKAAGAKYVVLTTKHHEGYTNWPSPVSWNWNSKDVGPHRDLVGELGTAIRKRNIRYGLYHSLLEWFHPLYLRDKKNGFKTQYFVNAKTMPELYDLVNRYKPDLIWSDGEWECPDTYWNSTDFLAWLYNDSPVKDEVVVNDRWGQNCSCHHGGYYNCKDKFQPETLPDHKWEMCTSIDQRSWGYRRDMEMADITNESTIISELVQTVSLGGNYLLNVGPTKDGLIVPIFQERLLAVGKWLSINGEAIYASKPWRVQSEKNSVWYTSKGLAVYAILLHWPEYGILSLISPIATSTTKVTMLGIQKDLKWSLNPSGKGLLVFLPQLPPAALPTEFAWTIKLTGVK
Conditions: 1000 uM.

Test [6] in a line: Inhibition of rat intestinal cellobiase assessed as production of p-nitrophenol by spectrophotometry.
For a further test, the system named is Helix pomatia. Briefly: Inhibition of snail beta-mannosidase assessed as production of p-nitrophenol at 1000 uM by spectrophotometry. Summed up:
as §2

The target of test [7] is T2, Sucrase-isomaltase, intestinal. Briefly: Inhibition of rat intestinal isomaltase assessed as production of p-nitrophenol at by spectrophotometry.
In another test the test system is Canavalia ensiformis. Kind of test: Inhibition of jack beans alpha-mannosidase assessed as production of p-nitrophenol at 1000 uM by spectrophotometry. The method in brief: as §2
The subject of the next test is Prunus dulcis. Particulars: 1000 uM.
The target in test [8] is Lactase/phlorizin hydrolase (Rattus norvegicus) (UniProt Q02401). Conditions: 1000 uM.
Lactase/phlorizin hydrolase (Rattus norvegicus), sequence (Q02401 868-1928 limits assumed): as the sequence (Q02401 868-1928 limits assumed) above
For another test, the species on record is Rattus norvegicus. Briefly: Inhibition of rat intestinal cellobiase assessed as production of p-nitrophenol at 1000 uM by spectrophotometry.
The nature of test [9]: Inhibition of rice alpha-glucosidase assessed as production of D-glucose using maltose as substrate after 10 to 30 mins by spectrophotometry. Set-up: species or system Oryza sativa. Summed up:
as §1

The nature of test [10]: Inhibition of rice alpha-glucosidase. The arrangement: species or system Oryza sativa. The method in brief: as §1
A short description of test [11]: Inhibition of rat intestinal maltase. Summed up: as §1
Test [12] concerns the target Sucrase-isomaltase, intestinal (Rattus norvegicus) (UniProt P23739). Conditions: 1000 uM.
The target of test [13] is T4, Glucosylceramidase (Bos taurus) (UniProt Q2KHZ8).
T4 sequence (whole entry): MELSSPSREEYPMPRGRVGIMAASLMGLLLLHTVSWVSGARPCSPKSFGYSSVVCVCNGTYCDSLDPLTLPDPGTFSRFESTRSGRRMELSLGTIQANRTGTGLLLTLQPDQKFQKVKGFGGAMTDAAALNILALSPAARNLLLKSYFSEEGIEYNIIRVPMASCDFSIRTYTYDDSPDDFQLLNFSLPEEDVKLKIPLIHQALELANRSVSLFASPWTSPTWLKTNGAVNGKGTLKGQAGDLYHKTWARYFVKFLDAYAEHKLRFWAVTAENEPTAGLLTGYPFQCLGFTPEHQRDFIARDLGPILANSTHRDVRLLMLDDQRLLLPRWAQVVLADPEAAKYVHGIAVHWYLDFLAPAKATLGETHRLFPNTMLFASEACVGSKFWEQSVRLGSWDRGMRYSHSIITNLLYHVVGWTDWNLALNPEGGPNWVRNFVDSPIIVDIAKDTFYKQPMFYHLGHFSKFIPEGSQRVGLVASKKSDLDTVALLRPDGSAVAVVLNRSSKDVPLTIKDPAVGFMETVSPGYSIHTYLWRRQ
Kind of test: Inhibition of bovine liver beta-glucosidase assessed as production of p-nitrophenol using p-nitrophenyl glycoside as substrate at 1000 uM by spectrophotometry.

The target of test [14] is T5, Tissue alpha-L-fucosidase (Bos taurus, UniProt Q2KIM0).
T5 sequence (Q2KIM0 whole entry): T3 sequence (whole entry)
Kind of test: Inhibition of bovine epididymis alpha-L-fucosidase assessed as production of p-nitrophenol by spectrophotometry. Summed up:
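Commercial enzymes were assayed at their own optimum pH: bovine epididymis α-L-fucosidase pH 5.5, bovine liver β-galactosidase pH 6.8, coffee bean α-galactosidase pH 6.5. Reactions contained 2 mM of the matching p-nitrophenyl glycoside plus enzyme. They were stopped with 400 mM Na2CO3, and released p-nitrophenol was read at 400 nm.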

For test [15], the target named is T6, Lysosomal acid glucosylceramidase (Homo sapiens) (UniProt P04062).
T6 sequence (whole entry): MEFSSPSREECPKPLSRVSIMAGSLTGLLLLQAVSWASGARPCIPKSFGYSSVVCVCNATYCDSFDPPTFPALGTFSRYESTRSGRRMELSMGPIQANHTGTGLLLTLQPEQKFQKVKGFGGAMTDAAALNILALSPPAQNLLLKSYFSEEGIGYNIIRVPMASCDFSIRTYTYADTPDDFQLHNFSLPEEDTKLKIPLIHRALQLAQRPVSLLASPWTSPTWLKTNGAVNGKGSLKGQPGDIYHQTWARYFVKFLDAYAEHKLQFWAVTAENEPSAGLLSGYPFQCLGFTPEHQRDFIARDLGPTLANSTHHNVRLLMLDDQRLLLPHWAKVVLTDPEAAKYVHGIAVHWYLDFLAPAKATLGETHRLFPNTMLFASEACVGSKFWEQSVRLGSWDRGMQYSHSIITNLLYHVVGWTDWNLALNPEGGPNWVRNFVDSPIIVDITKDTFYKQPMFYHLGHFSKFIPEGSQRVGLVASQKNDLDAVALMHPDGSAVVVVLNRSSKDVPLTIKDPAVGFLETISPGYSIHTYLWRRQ
Particulars: 1000 uM.

Sucrase-isomaltase, intestinal (Rattus norvegicus), sequence (P23739 1-1013 limits assumed): as the sequence (P23739 1-1013 limits assumed) above
Sucrase-isomaltase, intestinal (Rattus norvegicus), sequence (P23739 1014-1841 limits assumed): as the sequence (P23739 1014-1841 limits assumed) above

One may read the IC50 as the concentration that inhibits the measured activity by half. Broadly, the inhibition is the percentage by which the read-out fell short of the control. Turning to `OC[C@H]1CNC[C@@H](O)[C@@H]1O` [AFEGOSTAT], the IC50 in test [1] came out at 653 µM; at Beta-galactosidase, 3.6 µM; in test [2], 531 µM; in test [3], 0.12 µM; in [4], 0.98 µM; in test [6], 0.3 µM. Further, the IC50 in test [7] was 290 µM. For the same compound, the inhibition (with Penicillium decumbens; with Coffea; in the test with Oryza sativa; in test [5]; in the test on Helix pomatia; in the test on Canavalia ensiformis) was less than 50% each time.
For the compound `OC[C@H]1NCC[C@@H](O)[C@@H]1O` [FAGOMINE], the IC50 in test [1] turned out to be 113 µM; in test [2], 34 µM; in [9] it was 320 µM; in [7] it was 37 µM. In addition, the inhibition (with Penicillium decumbens; with Coffea; in the test with Prunus dulcis; in [8]; in the test filed under Rattus norvegicus; in test [5]) was less than 50% each time. The inhibition in the test with Helix pomatia and in the test with Canavalia ensiformis was less than 50% in each case.
For orientation: Ki means the dissociation constant of the complex between target and ligand, obtained from inhibition or displacement. Higher therefore signals lower affinity. `OCC1(O)CNC[C@H]1O` (single isomer, unassigned): the results for the Ki in [10] and in test [11] were 4 µM and 6 µM, respectively.
Consider `OC[C@@H]1NCC[C@@H](O)[C@H]1O`, for which the IC50 turned out to be 357 µM in test [1]; 225 µM in [2]; 122 µM in test [3]; 260 µM in test [14]; 188 µM in test [9]; 809 µM in [6]. The inhibition (with Penicillium decumbens; in the test on Coffea; in test [12]; in test [13]; in the test on Prunus dulcis; in [15]) was less than 50% each time. In addition, the inhibition with Helix pomatia and in the test with Canavalia ensiformis was less than 50% each time.
